Laboratory results taken from ChEMBL document CHEMBL1127817, “Antitumor agents. 150. 2',3',4',5',5,6,7-substituted 2-phenyl-4-quinolones and related compounds: their synthesis, cytotoxicity, and inhibition of tubulin polymerization” (J Med Chem, 1994).

Assays:
NCI-H226 = experiment: In vitro inhibition of tumor cell growth of NCI-H226, a non small-cell lung cancer cell line; assay type: functional; conditions: Homo sapiens
SK-MEL-5 = experiment: In vitro inhibition of tumor cell growth of SK-Mel-5, melanoma cell line; assay type: functional; conditions: Homo sapiens
RXF 393 = experiment: In vitro inhibition of tumor cell growth of RXF-393, renal cancer cell line; assay type: functional; conditions: Homo sapiens
HCT-116 = experiment: In vitro inhibition of tumor cell growth of HCT116, colon cancer cell line; assay type: functional; conditions: Homo sapiens
Tubulin (Bos taurus) = Tubulin (Bos taurus) (UniProt Q6B856+Q862L2+Q862F3); experiment: Inhibition of colchicine binding to tubulin isolated from bovine brain tissue; assay type: functional; design: concentration or dose not given beside the values; conditions: concentration not given here
How it was run: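 1.0 μM tubulin incubated with 5.0 μM [3H]colchicine and 5.0 μM test agent; bound colchicine measured by DEAE-cellulose filter technique.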

SF-268 [1] = experiment: In vitro inhibition of tumor cell growth of SF-268, CNS tumor cell line; assay type: functional; conditions: Homo sapiens
SF-295 = experiment: In vitro inhibition of tumor cell growth of SF-295, CNS tumor cell line; assay type: functional; conditions: Homo sapiens
Tubulin beta chain = Tubulin beta chain (Bos taurus, UniProt Q6B856); experiment: Inhibition of tubulin polymerization; assay type: functional
OVCAR-3 = experiment: In vitro inhibition of tumor cell growth of OVCAR-3, ovarian cancer cell line; assay type: functional; conditions: Homo sapiens
KM-20L2 [2] = experiment: Inhibition of in vitro tumor cell growth in KM20L2, colon cancer cell line; assay type: functional; conditions: Homo sapiens
SF-268 [3] = experiment: In vitro inhibition of tumor cell growth ofSF-268, CNS tumor cell line; assay type: functional; conditions: Homo sapiens
DMS-114 = experiment: In vitro inhibition of tumor cell growth of DMS114, a small-cell lung cancer cell line; conditions: Homo sapiens
KM-20L2 [4] = experiment: In vitro inhibition of tumor cell growth of KM20L2, colon cancer cell line; assay type: functional; conditions: Homo sapiens

Sequence of Tubulin beta chain (Q6B856 whole entry): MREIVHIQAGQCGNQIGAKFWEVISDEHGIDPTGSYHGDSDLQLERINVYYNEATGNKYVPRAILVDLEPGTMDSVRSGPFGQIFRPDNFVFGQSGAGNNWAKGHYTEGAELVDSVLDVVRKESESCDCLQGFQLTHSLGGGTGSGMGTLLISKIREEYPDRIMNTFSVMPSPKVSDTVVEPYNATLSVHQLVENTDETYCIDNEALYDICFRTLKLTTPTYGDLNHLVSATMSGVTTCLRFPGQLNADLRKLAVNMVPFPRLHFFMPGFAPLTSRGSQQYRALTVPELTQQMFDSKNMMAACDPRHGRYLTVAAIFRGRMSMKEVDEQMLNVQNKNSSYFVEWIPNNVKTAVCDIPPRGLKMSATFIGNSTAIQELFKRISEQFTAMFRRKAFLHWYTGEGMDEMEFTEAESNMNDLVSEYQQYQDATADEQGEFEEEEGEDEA

COc1cccc(-c2cc(O)c3cc(OC)ccc3n2)c1
GI50 (NCI-H226): 347 nM
GI50 (SK-MEL-5): 117 nM
GI50 (RXF 393): 191 nM
GI50 (HCT-116): 155 nM
inhibition (Tubulin (Bos taurus)): 13%
GI50 (SF-268 [1]): 229 nM
GI50 (SF-295): 151 nM
IC50 (Tubulin beta chain): 740 nM

COc1ccccc1-c1cc(O)c2cc3c(cc2n1)OCO3
GI50 (NCI-H226): 22900 nM
GI50 (OVCAR-3): 39800 nM
GI50 (SK-MEL-5): 89100 nM
GI50 (KM-20L2 [2]): 18600 nM
GI50 (RXF 393): 15100 nM
GI50 (SF-268 [3]): 64600 nM
GI50 (HCT-116): 28200 nM
GI50 (DMS-114): 25100 nM
GI50 (SF-295): 20900 nM
IC50 (Tubulin beta chain): 14000 nM

COc1ccc(-c2cc(O)c3cc4c(cc3n2)OCO4)cc1
GI50 (NCI-H226): 28800 nM
GI50 (OVCAR-3): > 100000 nM
GI50 (SK-MEL-5): > 100000 nM
GI50 (RXF 393): 38000 nM
GI50 (HCT-116): > 100000 nM
GI50 (DMS-114): > 100000 nM
GI50 (KM-20L2 [4]): > 100000 nM
GI50 (SF-268 [1]): > 100000 nM
GI50 (SF-295): > 100000 nM
IC50 (Tubulin beta chain): > 40000 nM

COc1cc(-c2cc(O)c3cc4c(cc3n2)OCO4)cc(OC)c1OC
GI50 (NCI-H226): > 100000 nM
GI50 (OVCAR-3): > 100000 nM
GI50 (SK-MEL-5): 93300 nM
GI50 (RXF 393): 21900 nM
GI50 (HCT-116): 74100 nM
GI50 (DMS-114): 83200 nM
GI50 (KM-20L2 [4]): > 100000 nM
GI50 (SF-268 [1]): 32400 nM
GI50 (SF-295): 32400 nM
IC50 (Tubulin beta chain): > 40000 nM

COc1ccc(OC)c(-c2cc(O)c3cc4c(cc3n2)OCO4)c1
GI50 (NCI-H226): 6310 nM
GI50 (OVCAR-3): 4900 nM
GI50 (SK-MEL-5): 4070 nM
GI50 (RXF 393): 3020 nM
GI50 (HCT-116): 3240 nM
GI50 (DMS-114): 5010 nM
GI50 (KM-20L2 [4]): 6920 nM
GI50 (SF-268 [1]): 8320 nM
GI50 (SF-295): 6610 nM
IC50 (Tubulin beta chain): 5500 nM

COc1ccc2nc(-c3cccc(N(C)C)c3)cc(O)c2c1
GI50 (NCI-H226): 372 nM
GI50 (OVCAR-3): 170 nM
GI50 (SK-MEL-5): 195 nM
GI50 (RXF 393): 120 nM
GI50 (HCT-116): 195 nM
inhibition (Tubulin (Bos taurus)): 18%
GI50 (SF-268 [1]): 603 nM
GI50 (SF-295): 204 nM
IC50 (Tubulin beta chain): 840 nM

COc1cc(OC)cc(-c2cc(O)c3cc4c(cc3n2)OCO4)c1
GI50 (NCI-H226): 219 nM
GI50 (OVCAR-3): 195 nM
GI50 (SK-MEL-5): 309 nM
GI50 (RXF 393): 219 nM
GI50 (HCT-116): 316 nM
inhibition (Tubulin (Bos taurus)): 31%
GI50 (DMS-114): 302 nM
GI50 (KM-20L2 [4]): 708 nM
GI50 (SF-268 [1]): 708 nM
GI50 (SF-295): 257 nM
IC50 (Tubulin beta chain): 620 nM

COc1ccc(-c2cc(O)c3cc(Cl)ccc3n2)cc1
GI50 (NCI-H226): > 100000 nM
GI50 (OVCAR-3): > 100000 nM
GI50 (SK-MEL-5): > 100000 nM
GI50 (RXF 393): > 100000 nM
GI50 (HCT-116): > 100000 nM
GI50 (DMS-114): > 100000 nM
GI50 (KM-20L2 [4]): > 100000 nM
GI50 (SF-268 [1]): > 100000 nM
GI50 (SF-295): > 100000 nM
IC50 (Tubulin beta chain): > 40000 nM

COc1ccc2nc(-c3ccccc3)cc(O)c2c1
inhibition (Tubulin (Bos taurus)): 11%
IC50 (Tubulin beta chain): 610 nM

COc1ccc(-c2cc(O)c3ccc(F)cc3n2)cc1
GI50 (NCI-H226): > 100000 nM
GI50 (OVCAR-3): > 100000 nM
GI50 (SK-MEL-5): > 100000 nM
GI50 (RXF 393): > 100000 nM
GI50 (HCT-116): > 100000 nM
GI50 (DMS-114): > 100000 nM
GI50 (KM-20L2 [4]): > 100000 nM
GI50 (SF-268 [1]): > 100000 nM
GI50 (SF-295): > 100000 nM
IC50 (Tubulin beta chain): > 40000 nM

Oc1cc(-c2ccc[nH]2)nc2cc3c(cc12)OCO3
GI50 (NCI-H226): 35500 nM
GI50 (OVCAR-3): 30900 nM
GI50 (SK-MEL-5): 7760 nM
GI50 (RXF 393): 15800 nM
GI50 (HCT-116): 29500 nM
GI50 (DMS-114): 32400 nM
GI50 (KM-20L2 [4]): 20000 nM
GI50 (SF-268 [1]): > 100000 nM
GI50 (SF-295): 33900 nM
IC50 (Tubulin beta chain): 18000 nM

O=c1cc(-c2ccccc2F)[nH]c2cc3c(cc12)OCO3
GI50 (NCI-H226): 447 nM
GI50 (OVCAR-3): 81.3 nM
GI50 (SK-MEL-5): 20.9 nM
GI50 (HCT-116): 60.3 nM
inhibition (Tubulin (Bos taurus)): 37%
GI50 (DMS-114): 513 nM
GI50 (SF-268 [1]): 2290 nM
GI50 (SF-295): 55 nM
IC50 (Tubulin beta chain): 850 nM

CN(C)c1cccc(-c2cc(O)c3cc4c(cc3n2)OCO4)c1
GI50 (NCI-H226): 316 nM
GI50 (OVCAR-3): 245 nM
GI50 (SK-MEL-5): 195 nM
GI50 (RXF 393): 240 nM
GI50 (HCT-116): 372 nM
GI50 (DMS-114): 407 nM
GI50 (KM-20L2 [4]): 229 nM
GI50 (SF-268 [1]): 741 nM
GI50 (SF-295): 240 nM
IC50 (Tubulin beta chain): 700 nM

COc1cccc(-c2cc(O)c3cc4c(cc3n2)OCO4)c1
GI50 (NCI-H226): 200 nM
GI50 (OVCAR-3): 45.7 nM
GI50 (SK-MEL-5): 37.1 nM
GI50 (RXF 393): 45.7 nM
GI50 (SF-268 [3]): 132 nM
GI50 (HCT-116): 174 nM
GI50 (DMS-114): 240 nM
GI50 (KM-20L2 [4]): 182 nM
GI50 (SF-295): 91.2 nM
IC50 (Tubulin beta chain): 570 nM

Oc1cc(-c2cccs2)nc2cc3c(cc12)OCO3
GI50 (NCI-H226): 6310 nM
GI50 (OVCAR-3): 7940 nM
GI50 (SK-MEL-5): 1350 nM
GI50 (RXF 393): 2040 nM
GI50 (HCT-116): 4790 nM
GI50 (DMS-114): 6760 nM
GI50 (KM-20L2 [4]): 14500 nM
GI50 (SF-268 [1]): 11200 nM
GI50 (SF-295): 3240 nM
IC50 (Tubulin beta chain): 2200 nM

COc1ccc(-c2cc(O)c3cc4c(cc3n2)OCO4)cc1OC
GI50 (NCI-H226): > 100000 nM
GI50 (OVCAR-3): > 100000 nM
GI50 (SK-MEL-5): > 100000 nM
GI50 (RXF 393): > 100000 nM
GI50 (HCT-116): > 100000 nM
GI50 (DMS-114): > 100000 nM
GI50 (KM-20L2 [4]): > 100000 nM
GI50 (SF-268 [1]): > 100000 nM
GI50 (SF-295): > 100000 nM
IC50 (Tubulin beta chain): > 40000 nM

COc1ccc2nc(-c3ccc(O)cc3)cc(O)c2c1
GI50 (NCI-H226): 209 nM
GI50 (OVCAR-3): 302 nM
GI50 (SK-MEL-5): 288 nM
GI50 (RXF 393): 170 nM
GI50 (HCT-116): 209 nM
GI50 (DMS-114): 178 nM
GI50 (KM-20L2 [4]): 407 nM
GI50 (SF-268 [1]): 417 nM
GI50 (SF-295): 245 nM
IC50 (Tubulin beta chain): 5600 nM

Oc1c2c(nc3cc4c(cc13)OCO4)-c1ccccc1CC2
GI50 (NCI-H226): > 100000 nM
GI50 (OVCAR-3): > 100000 nM
GI50 (SK-MEL-5): > 100000 nM
GI50 (RXF 393): > 100000 nM
GI50 (HCT-116): > 100000 nM
GI50 (DMS-114): > 100000 nM
GI50 (KM-20L2 [4]): > 100000 nM
GI50 (SF-268 [1]): > 100000 nM
GI50 (SF-295): > 100000 nM
IC50 (Tubulin beta chain): > 40000 nM

Cc1ccc(-c2cc(O)c3cc4c(cc3n2)OCO4)cc1
GI50 (NCI-H226): 1580 nM
GI50 (OVCAR-3): 427 nM
GI50 (SK-MEL-5): 1740 nM
GI50 (HCT-116): 676 nM
inhibition (Tubulin (Bos taurus)): 12%
GI50 (KM-20L2 [4]): 1410 nM
GI50 (SF-268 [1]): 2190 nM
GI50 (SF-295): 1910 nM

Oc1cc(-c2ccccc2Cl)nc2cc3c(cc12)OCO3
GI50 (NCI-H226): 263 nM
GI50 (OVCAR-3): 77.6 nM
GI50 (SK-MEL-5): 36.3 nM
GI50 (HCT-116): 87.1 nM
inhibition (Tubulin (Bos taurus)): 24%
GI50 (SF-268 [1]): 692 nM
IC50 (Tubulin beta chain): 890 nM
